Data reported in ChEMBL document CHEMBL1126828, “Structure-activity relationships of trans-3,4-dimethyl-4-(3-hydroxyphenyl)piperidine antagonists for mu- and kappa-opioid receptors” (J Med Chem, 1993).
Activity calls are given as the source filed them. The rule behind the calls is not given here.

Legend:
[1] = molecular target: Kappa-type opioid receptor (Mus musculus) (UniProt P33534); assay: Antagonism of opioid analgesia using a mouse writhing model to block U-50,488 ([…]) induced kappa-opioid receptor subcutaneously; format: functional, organism-based
Sequence of Kappa-type opioid receptor (Mus musculus) (P33534 whole entry): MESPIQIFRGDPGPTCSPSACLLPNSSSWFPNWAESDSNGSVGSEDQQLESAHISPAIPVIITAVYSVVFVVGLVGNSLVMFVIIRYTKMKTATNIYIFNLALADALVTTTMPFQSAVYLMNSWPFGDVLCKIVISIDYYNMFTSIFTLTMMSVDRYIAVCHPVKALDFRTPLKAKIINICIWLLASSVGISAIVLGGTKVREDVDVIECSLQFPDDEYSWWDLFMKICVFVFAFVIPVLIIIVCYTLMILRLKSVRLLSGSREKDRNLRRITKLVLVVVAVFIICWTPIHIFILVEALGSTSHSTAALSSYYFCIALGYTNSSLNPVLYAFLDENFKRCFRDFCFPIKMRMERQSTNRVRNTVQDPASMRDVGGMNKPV

[2] = molecular target: Kappa-type opioid receptor (Rattus norvegicus) (UniProt P34975); assay: Tested for the antagonism of kappa opioid receptor diuresis at a dose of 0.08 mg/kg subcutaneously; format: functional, organism-based; design: dose 0.08 mg/kg
Sequence of Kappa-type opioid receptor (Rattus norvegicus) (P34975 whole entry): as the sequence (P33534 whole entry) above, with D11E, S17A, S51P, A308V counted along it
Summary of the method: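 Male Long-Evans hooded rats (350-500 g), bremazocine HCl 0.08 mg/kg sc to induce diuresis, test antagonist sc at once on opposite side; metabolism cages, urine volume at 2 and 5 h. Three rats per dose, doses varied 2-fold; AD50 = dose halving 5-h urination.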

[3] = molecular target: Mu-type opioid receptor (Mus musculus) (UniProt P42866); assay: Antagonism of opioid analgesia using a mouse writhing model to block morphine ([…]) induced mu-opioid receptor (subcutaneously dosed); format: functional, organism-based
Sequence of Mu-type opioid receptor (Mus musculus) (P42866 whole entry): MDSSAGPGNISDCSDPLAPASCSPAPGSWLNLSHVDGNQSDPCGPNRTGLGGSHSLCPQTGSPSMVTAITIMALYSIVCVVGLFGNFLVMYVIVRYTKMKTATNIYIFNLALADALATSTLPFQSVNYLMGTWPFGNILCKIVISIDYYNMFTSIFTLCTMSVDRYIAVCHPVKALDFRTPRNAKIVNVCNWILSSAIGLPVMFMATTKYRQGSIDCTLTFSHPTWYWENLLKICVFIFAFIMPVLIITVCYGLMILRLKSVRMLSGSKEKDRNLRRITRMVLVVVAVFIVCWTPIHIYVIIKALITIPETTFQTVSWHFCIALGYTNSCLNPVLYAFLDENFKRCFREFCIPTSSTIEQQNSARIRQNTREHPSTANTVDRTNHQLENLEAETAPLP

Mu-type opioid receptor [4] = molecular target: T1, Mu-type opioid receptor (Rattus norvegicus, UniProt P33535); assay: Binding affinity towards mu-opioid receptor by displacement of [3H]NAL at 10 nM from rat brain homogenates; format: tissue-based
T1 sequence (P33535 whole entry): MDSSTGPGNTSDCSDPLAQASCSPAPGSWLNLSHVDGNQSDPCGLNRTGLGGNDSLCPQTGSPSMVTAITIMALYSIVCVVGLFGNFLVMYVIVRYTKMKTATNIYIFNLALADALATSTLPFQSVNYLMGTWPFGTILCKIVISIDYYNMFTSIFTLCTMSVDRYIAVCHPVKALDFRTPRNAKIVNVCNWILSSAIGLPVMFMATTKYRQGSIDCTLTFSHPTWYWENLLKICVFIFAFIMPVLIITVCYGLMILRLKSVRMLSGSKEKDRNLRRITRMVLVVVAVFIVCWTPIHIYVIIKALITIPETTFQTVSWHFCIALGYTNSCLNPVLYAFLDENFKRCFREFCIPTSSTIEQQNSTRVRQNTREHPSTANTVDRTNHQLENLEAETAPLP

Mu-type opioid receptor [5] = molecular target: T1, Mu-type opioid receptor; assay: Binding affinity towards mu-opioid receptor by displacement of [3H]NAL at 100 nM from rat brain homogenates; format: tissue-based
[6] = molecular target: T2, Kappa-type opioid receptor (Cavia porcellus, UniProt P41144); assay: Binding affinity towards kappa-opioid receptor by displacement of [3H]-EKC at from guinea pig cortical tissue
T2 sequence (P41144 whole entry): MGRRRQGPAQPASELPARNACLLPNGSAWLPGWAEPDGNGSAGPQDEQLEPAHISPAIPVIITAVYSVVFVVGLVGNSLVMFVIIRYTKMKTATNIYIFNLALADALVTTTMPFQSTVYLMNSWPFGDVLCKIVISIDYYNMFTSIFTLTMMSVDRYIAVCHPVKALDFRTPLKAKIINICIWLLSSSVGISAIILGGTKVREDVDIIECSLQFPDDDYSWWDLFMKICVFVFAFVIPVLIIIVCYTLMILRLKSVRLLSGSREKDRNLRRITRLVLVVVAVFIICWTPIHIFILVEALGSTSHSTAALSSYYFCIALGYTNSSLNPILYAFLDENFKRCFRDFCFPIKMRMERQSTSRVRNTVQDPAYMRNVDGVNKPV

Mu-type opioid receptor [7] = molecular target: T1, Mu-type opioid receptor; assay: Binding affinity towards mu opioid receptor by displacement of [3H]NAL from rat brain homogenates; format: tissue-based
[8] = molecular target: T2, Kappa-type opioid receptor; assay: Binding affinity towards kappa-opioid receptor by displacement of [3H]EKC from guinea pig cortical tissue
Summary of the method: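 Guinea pig cortical washed crude synaptosomal membranes (stored -125 °C) in modified Krebs-HEPES pH 7.4; 1.0 nM [3H]ethylketocyclazocine, 100 nM fentanyl and 100 nM D-Ala2-D-Leu5-enkephalin to block mu/delta sites; 37 °C, 45 min. Nonspecific: 1000 nM unlabeled EKC. GF-C filtration, ice-cold washes, scintillation counting. Ki from at least six concentrations in triplicate, by regression.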

[9] = molecular target: Mu-type opioid receptor (Mus musculus) (UniProt P42866); conditions: 0.08 mg/kg

Structure (SMILES) | AD50 [1] | AD50 [2] | AD50 [3] | Ki (Mu-type opioid receptor [4]) | Ki (Mu-type opioid receptor [5]) | Ki [6] | Ki (Mu-type opioid receptor [7]) | Ki [8] | AD50 [9]
C[C@H]1CN(CCCCc2cccs2)CC[C@@]1(C)c1cccc(O)c1 | 0.43 mg/kg | 3.3 mg/kg | 0.16 mg/kg | 23 nM | 69 nM | – | – | – | –
CCN1CC[C@@](C)(c2cccc(O)c2)[C@@H](C)C1 | > 1.25 mg/kg | – | > 1.25 mg/kg | – | – | 18 nM | 52 nM | – | –
C[C@H]1CN(CCc2cccc(Cl)c2)CC[C@@]1(C)c1cccc(O)c1 | 0.38 mg/kg | 3.6 mg/kg | 0.44 mg/kg | – | – | – | 0.3 nM | – | –
C[C@H]1CN(Cc2ccccc2)CC[C@@]1(C)c1cccc(O)c1 | 0.45 mg/kg | 2.5 mg/kg | 0.29 mg/kg | 65 nM | 89 nM | – | – | – | –
C=CCN1CC[C@@](C)(c2cccc(O)c2)[C@@H](C)C1 | > 10 mg/kg | – | 1.3 mg/kg | – | – | 313 nM | 16 nM | – | –
C[C@H]1CN(CCCc2ccccc2)CC[C@@]1(C)c1cccc(O)c1 | – | 1.1 mg/kg | 2.4 mg/kg | – | – | 15 nM | 0.69 nM | – | –
C[C@H]1CN(CCCc2cccs2)CC[C@@]1(C)c1cccc(O)c1 (stereo in doubt; 41) [listing 1 of 2 here] | 0.3 mg/kg | – | – | – | – | – | – | – | –
Cc1ccccc1CCCN1CC[C@@](C)(c2cccc(O)c2)[C@@H](C)C1 | 0.09 mg/kg | 1.4 mg/kg | 0.05 mg/kg | – | – | 8.9 nM | 0.62 nM | – | –
C[C@H]1CN(CCC(O)c2cccs2)CC[C@@]1(C)c1cccc(O)c1 (stereo partly drawn) | 0.14 mg/kg | 1.4 mg/kg | 0.07 mg/kg | – | – | 11.7 nM | 0.5 nM | – | –
C[C@@H]1CN(CCCc2cccs2)CC[C@]1(C)c1cccc(O)c1 | – | – | – | – | – | 13 nM | 1.8 nM | – | –
C[C@H]1CN(CCCc2ccco2)CC[C@@]1(C)c1cccc(O)c1 | 0.26 mg/kg | – | 0.08 mg/kg | – | – | 14 nM | 1.4 nM | – | –
C[C@@H]1CN(CCC(=O)c2ccccc2)CC[C@]1(C)c1cccc(O)c1 | – | – | – | – | – | 318 nM | 12 nM | – | –
C[C@H]1CN(CCC(=O)c2ccccc2)CC[C@@]1(C)c1cccc(O)c1 (stereo in doubt; 6) [listing 1 of 2 here] | 4.5 mg/kg | 3.2 mg/kg | 0.14 mg/kg | – | – | – | – | – | –
C[C@H]1CN(Cc2ccco2)CC[C@@]1(C)c1cccc(O)c1 | 1.35 mg/kg | – | 0.71 mg/kg | – | – | 71 nM | 5.8 nM | – | –
C[C@H]1CN(CC2CCCO2)CC[C@@]1(C)c1cccc(O)c1 (stereo partly drawn) | 0.75 mg/kg | 3.2 mg/kg | 0.6 mg/kg | 26 nM | 60 nM | – | – | – | –
C[C@H]1CN(CC(O)c2ccccc2)CC[C@@]1(C)c1cccc(O)c1 (stereo partly drawn) | 11.8 mg/kg | 6.9 mg/kg | 2.4 mg/kg | 48 nM | 97 nM | – | – | – | –
C[C@H]1CN(CCc2ccncc2)CC[C@@]1(C)c1cccc(O)c1 | > 1.25 mg/kg | 14 mg/kg | > 1.25 mg/kg | 54 nM | 99 nM | – | – | – | –
CCCCCCCN1CC[C@@](C)(c2cccc(O)c2)[C@@H](C)C1 | – | – | – | – | – | – | 0.62 nM | – | –
Cc1ccccc1CCN1CC[C@@](C)(c2cccc(O)c2)[C@@H](C)C1 | 0.33 mg/kg | 0.5 mg/kg | 0.19 mg/kg | 90 nM | 100 nM | – | – | 7.5 nM | –
C[C@H]1CN(CCOc2ccccc2)CC[C@@]1(C)c1cccc(O)c1 | > 40 mg/kg | 3 mg/kg | 0.14 mg/kg | – | – | 57 nM | 1.3 nM | – | –
C[C@H]1CN(CC2CC2)CC[C@@]1(C)c1cccc(O)c1 | 6.1 mg/kg | – | 1.3 mg/kg | – | – | – | 21 nM | – | –
C[C@H]1CN(CCCc2cccs2)CC[C@@]1(C)c1cccc(O)c1 (stereo in doubt; 41) [listing 2 of 2 here] | – | – | – | – | – | 6.1 nM | 0.56 nM | – | –
C[C@H]1CN(CCc2ccccc2Cl)CC[C@@]1(C)c1cccc(O)c1 | 0.51 mg/kg | 3.4 mg/kg | 0.31 mg/kg | – | – | – | 3.5 nM | – | –
Cc1cccc(CCCN2CC[C@@](C)(c3cccc(O)c3)[C@@H](C)C2)c1 | > 0.32 mg/kg | 10 mg/kg | > 1.25 mg/kg | – | – | – | 2.8 nM | – | –

Structure (SMILES) | AD50 [1] | AD50 [2] | AD50 [3] | Ki (Mu-type opioid receptor [4]) | Ki (Mu-type opioid receptor [5]) | Ki [6] | Ki (Mu-type opioid receptor [7]) | Ki [8] | AD50 [9]
C[C@H]1CN(CCCc2cccc(Cl)c2)CC[C@@]1(C)c1cccc(O)c1 | > 1.25 mg/kg | 11 mg/kg | 0.76 mg/kg | 89 nM | 100 nM | – | – | – | –
C[C@H]1CN(CCCCc2ccccc2)CC[C@@]1(C)c1cccc(O)c1 | > 1.25 mg/kg | 4.1 mg/kg | 0.28 mg/kg | – | – | – | 2 nM | – | –
C[C@H]1CN(CCCc2cccs2)CC[C@@]1(C)c1cccc(O)c1 (stereo in doubt; 42) [listing 1 of 2 here] | – | – | – | – | – | 3.3 nM | 0.2 nM | – | –
C[C@H]1CN(CCC(O)c2ccccc2)CC[C@@]1(C)c1cccc(O)c1 (stereo partly drawn) | – | – | – | – | – | 12.5 nM | 0.96 nM | – | –
C[C@H]1CN(CCCc2cccs2)CC[C@@]1(C)c1cccc(O)c1 (stereo in doubt; 42) [listing 2 of 2 here] | 0.25 mg/kg | – | 0.03 mg/kg | – | – | – | – | – | –
C[C@H]1CN(CCCOc2ccccc2)CC[C@@]1(C)c1cccc(O)c1 | > 1.25 mg/kg | 8.4 mg/kg | > 1.25 mg/kg | – | – | 61 nM | 1 nM | – | –
CCCCCCN1CC[C@@](C)(c2cccc(O)c2)[C@@H](C)C1 | 0.11 mg/kg | 0.7 mg/kg | 0.052 mg/kg | – | – | – | 0.29 nM | – | –
C[C@H]1CN(CCCc2ccsc2)CC[C@@]1(C)c1cccc(O)c1 | – | – | – | 0.26 nM | – | 10 nM | – | – | –
Cc1cccc(CCN2CC[C@@](C)(c3cccc(O)c3)[C@@H](C)C2)c1 | 0.95 mg/kg | 5.7 mg/kg | 0.27 mg/kg | 83 nM | 100 nM | – | – | – | –
C[C@H]1CN(CCc2cccs2)CC[C@@]1(C)c1cccc(O)c1 | 0.25 mg/kg | 3.8 mg/kg | 0.25 mg/kg | – | – | – | 5.3 nM | – | –
C[C@H]1CN(CCc2ccccc2)CC[C@@]1(C)c1cccc(O)c1 | 1.4 mg/kg | 1.8 mg/kg | 0.16 mg/kg | – | – | – | – | – | –
C[C@H]1CN(CCC(=O)c2ccccc2)CC[C@@]1(C)c1cccc(O)c1 (stereo in doubt; 8) | – | – | – | – | – | 163 nM | 3.6 nM | – | –
C[C@H]1CN(C)CC[C@@]1(C)c1cccc(O)c1 | – | > 10 mg/kg | 0.74 mg/kg | – | – | 833 nM | 80 nM | – | –
CCCCCN1CC[C@@](C)(c2cccc(O)c2)[C@@H](C)C1 | – | 0.69 mg/kg | 0.37 mg/kg | – | – | – | 4.3 nM | – | –
C[C@H]1CN(CCc2ccc(Cl)c(Cl)c2)CC[C@@]1(C)c1cccc(O)c1 | – | – | – | 50 nM | 90 nM | – | – | – | inactive
C[C@H]1CN(CCc2cccc(F)c2)CC[C@@]1(C)c1cccc(O)c1 | 0.84 mg/kg | 1.4 mg/kg | 0.14 mg/kg | 3.2 nM | – | – | – | – | –
COc1ccccc1CCCN1CC[C@@](C)(c2cccc(O)c2)[C@@H](C)C1 | > 0.64 mg/kg | 2.2 mg/kg | 0.18 mg/kg | – | – | – | 0.95 nM | – | –
C[C@H]1CN(CC(O)Cc2ccccc2)CC[C@@]1(C)c1cccc(O)c1 (stereo partly drawn) | 0.85 mg/kg | 3.7 mg/kg | 0.27 mg/kg | 88 nM | 100 nM | – | – | – | –
C[C@H]1CN(Cc2ccoc2)CC[C@@]1(C)c1cccc(O)c1 | 0.71 mg/kg | 3.8 mg/kg | 0.4 mg/kg | 82 nM | 100 nM | – | – | – | –
C[C@H]1CN(CCC(=O)c2ccccc2)CC[C@@]1(C)c1cccc(O)c1 (stereo in doubt; 6) [listing 2 of 2 here] | – | – | – | – | – | 208 nM | 5.4 nM | – | –
CC(CCCN1CC[C@@](C)(c2cccc(O)c2)[C@@H](C)C1)c1ccccc1 (stereo partly drawn) | 0.91 mg/kg | 8.4 mg/kg | 0.25 mg/kg | 63 nM | 100 nM | – | – | – | –
Cc1ccc(CCN2CC[C@@](C)(c3cccc(O)c3)[C@@H](C)C2)cc1 | > 1.25 mg/kg | 11 mg/kg | > 1.25 mg/kg | 52 nM | 95 nM | – | – | – | –
C[C@H]1CN(CCc2cccc3ccccc23)CC[C@@]1(C)c1cccc(O)c1 | 0.51 mg/kg | > 5 mg/kg | 0.08 mg/kg | 1.1 nM | – | – | – | – | –
C[C@H]1CN(CCC(=O)c2cccs2)CC[C@@]1(C)c1cccc(O)c1 | – | – | – | – | – | 15 nM | 1.5 nM | – | –
